Measured values of several laboratories.
Each line is one published result; the experiments were not run side by side.
Effect on: cell growth or viability

With `N=C(NN=Cc1ccc(N2CCOCC2)cc1)NN=Cc1ccc(N2CCOCC2)cc1` the IC50 was 2.3 µM (L6; resazurin; 70 h).
`O=C1CCN2C(=O)c3ccccc3C2C(=O)Nc2ccc(F)cc21` (stereo not shown) has an IC50 of over 310 µM (L6).
With `N=C(NN=Cc1ccc(OC(F)F)cc1)NN=Cc1ccc(OC(F)F)cc1` the IC50 was 13.4 µM (L6; resazurin; 70 h).
The IC50 of `O=C1CCC(N2Cc3c(C#CC4CCN(C(=O)[C@H]5CC[C@H](NC(=O)[C@H]6NC7(CCCCC7)[C@]7(C(=O)Nc8cc(Cl)ccc87)[C@H]6c6cccc(Cl)c6F)CC5)CC4)cccc3C2=O)C(=O)N1` (stereo partly shown) is reported as 0.062 µM (RS4-11).
`CCNCCCn1c2c(c3cc(OC)c(OC)cc3c1=O)C(=O)c1cc3c(nc1-2)OCO3` gave an IC50 of 0.038 µM (RS4-11; MTS; 72 h).
`N=C(NN=CCc1ccc(OC(F)F)cc1)NN=CCc1ccc(OC(F)F)cc1` gave an IC50 of 2.03 µM (L6; resazurin; 70 h).
`O=C1CCN2C(=O)c3ccccc3C2C(=O)Nc2cc(F)ccc21` (stereo not shown) has an IC50 of over 300 µM (L6).
With `N=C(N/N=C/c1cccc([N+](=O)[O-])c1)N/N=C/c1cccc([N+](=O)[O-])c1` the IC50 was 17.7 µM (L6; resazurin; 70 h).
`CC(C)c1ccccc1[C@@H]1CCCN1C1CC2(CCN(c3ccc(C(=O)NS(=O)(=O)c4ccc(NC[C@H]5CC[C@](C)(O)CC5)c([N+](=O)[O-])c4)c(Oc4cnc5[nH]ccc5c4)c3)CC2)C1` has an IC50 of 0.00056 µM (RS4-11; ATP luminescence; 48 h).
The IC50 of `C=C(F)C(=O)N1CCN(c2nc(OC[C@@H]3CCCN3C)nc3c2CCN(c2cccc4cccc(Cl)c24)C3)C[C@@H]1CC#N` is reported as 3.07 µM (KYSE-410; ATP luminescence).
`COc1cc2nc(N3CCN(C(=O)C4COc5ccccc5O4)CC3)nc(N)c2cc1OC` (stereo not shown) has an IC50 of 22.4 µM (HNE1; MTT; 48 h).
The IC50 of `O=C1CCN2C(=O)CCC2C(=O)Nc2ccccc21` (stereo not shown) is reported as over 390 µM (L6).
With `Cc1cc(/C=C/C#N)cc(C)c1Nc1ccnc(Nc2ccc(C#N)cc2)n1` the IC50 was 7.59 µM (HK-1; MTT; 48 h).
`CC12C(=O)Nc3ccccc3C(=O)CCN1C(=O)c1ccccc12` (stereo not shown) has an IC50 of over 300 µM (L6).
For `COc1cc2c3c(n(CCCN4CCOCC4)c(=O)c2cc1OC)-c1nc2c(cc1C3=O)OCO2`, the IC50 was 0.283 µM (RS4-11; MTS; 72 h).
The IC50 of `CO[C@]12C[C@@H](COC(=O)c3cncc(Br)c3)CN(C)[C@@H]1Cc1cn(C)c3cccc2c13` is reported as 5.99 µM (HK-1; MTT; 48 h).
